Values after ≈ are worked out from the molar mass of the structure shown. Active and inactive are the calls of the source. No cut-off for these calls is given here.
What was measured:
Escherichia coli [1] = test: Antimicrobial activity against Escherichia coli NCIM 2065 at 1000 ug/disk after 24 hrs by disk diffusion method; type: functional; conditions: NCIM 2065, 24 h, read-out: DIZ
Outline: (§1)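 Disc diffusion on Mueller–Hinton agar. 100 µl of bacterial suspension at 10⁸ CFU/ml is spread on the plate. Discs carry test compounds at two loadings, dissolved in DMSO; DMSO alone serves as negative control. Ofloxacin disc is the positive reference. Plates are incubated at 37 °C for 24 h, and the inhibition zone diameter is measured.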

Escherichia coli [2] = test: Antimicrobial activity against Escherichia coli NCIM 2065 at 500 ug/disk after 24 hrs by disk diffusion method; type: functional; conditions: NCIM 2065, 24 h, read-out: DIZ; outline: as §1
Bacillus subtilis [3] = test: Antimicrobial activity against Bacillus subtilis NCIM 2063 at 500 ug/disk after 24 hrs by disk diffusion method; type: functional; conditions: NCIM 2063, 24 h, read-out: DIZ; outline: as §1
Bacillus subtilis [4] = test: Antimicrobial activity against Bacillus subtilis NCIM 2063 at 1000 ug/disk after 24 hrs by disk diffusion method; type: functional; conditions: NCIM 2063, 24 h, read-out: DIZ; outline: as §1
Bacillus cereus [5] = test: Antimicrobial activity against Bacillus cereus NCIM 2155 at 500 ug/disk after 24 hrs by disk diffusion method; type: functional; conditions: NCIM 2155, 24 h, read-out: DIZ; outline: as §1
Bacillus cereus [6] = test: Antimicrobial activity against Bacillus cereus NCIM 2155 at 1000 ug/disk after 24 hrs by disk diffusion method; type: functional; conditions: NCIM 2155, 24 h, read-out: DIZ; outline: as §1
Aliivibrio fischeri [7] = test: Antimicrobial activity against Vibrio fischeri NCIM 2154 at 500 ug/disk after 24 hrs by disk diffusion method; type: functional
Outline: (§2)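 Disc diffusion. 100 µl of bacterial suspension at 10⁸ CFU/ml was spread on Mueller–Hinton agar. Discs loaded with test compound dissolved in DMSO were placed on the lawn, with a DMSO-only disc as negative control. Plates were incubated at 37 °C for 24 h, and the inhibition zone diameter was measured.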

Aliivibrio fischeri [8] = test: Antimicrobial activity against Vibrio fischeri NCIM 2154 at 1000 ug/disk after 24 hrs by disk diffusion method; type: functional; outline: as §2
[9] = test system: Rhodococcus corynebacterioides; test: Antimicrobial activity against Corynebacterium rubrum NCIM 2252 at 500 ug/disk after 24 hrs by disk diffusion method; type: functional; conditions: Rhodococcoides corynebacterioides; outline: as §1
Salmonella typhimurium [10] = test: Antimicrobial activity against Salmonella Typhimurium NCIM 2501 at 1000 ug/disk after 24 hrs by disk diffusion method; type: functional; conditions: Salmonella enterica subsp. enterica serovar Typhimurium; outline: as §2
Salmonella typhimurium [11] = test: Antimicrobial activity against Salmonella Typhimurium NCIM 2501 at 500 ug/disk after 24 hrs by disk diffusion method; type: functional; conditions: Salmonella enterica subsp. enterica serovar Typhimurium; outline: as §2
[12] = test system: Rhodococcus corynebacterioides; test: Antimicrobial activity against Corynebacterium rubrum NCIM 2252 at 1000 ug/disk after 24 hrs by disk diffusion method; type: functional; conditions: Rhodococcoides corynebacterioides; outline: as §1
Staphylococcus [13] = test: Antimicrobial activity against Staphylococcus albus NCIM 2178 at 500 ug/disk after 24 hrs by disk diffusion method; type: functional; outline: as §2
Staphylococcus [14] = test: Antimicrobial activity against Staphylococcus albus NCIM 2178 at 1000 ug/disk after 24 hrs by disk diffusion method; type: functional; outline: as §2
Proteus vulgaris [15] = test: Antimicrobial activity against Proteus vulgaris NCIM 2027 at 500 ug/disk after 24 hrs by disk diffusion method; type: functional; outline: as §1
Proteus vulgaris [16] = test: Antimicrobial activity against Proteus vulgaris NCIM 2027 at 1000 ug/disk after 24 hrs by disk diffusion method; type: functional; outline: as §1
Aspergillus flavus [17] = test: Antimicrobial activity against Aspergillus flavus NCIM 902 at 500 ug/disk after 72 hrs by disk diffusion method; type: functional; conditions: NCIM 902, 72 h, read-out: DIZ
Outline: (§3)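 Disc diffusion on Sabouraud's dextrose agar. 100 µl of fungal suspension at 10⁶ CFU/ml is spread on the plate. Discs carry test compounds at two loadings in DMSO; DMSO alone is the negative control. Clotrimazole disc is the positive reference. Plates are incubated at 27 °C for 72 h, and the zone of inhibition diameter is measured.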

Aspergillus flavus [18] = test: Antimicrobial activity against Aspergillus flavus NCIM 902 at 1000 ug/disk after 72 hrs by disk diffusion method; type: functional; conditions: NCIM 902, 72 h, read-out: DIZ; outline: as §3
Rhodotorula mucilaginosa [19] = test: Antimicrobial activity against Rhodotorula rubra NCIM 3174 at 500 ug/disk after 72 hrs by disk diffusion method; type: functional; conditions: NCIM 3174, 72 h, read-out: DIZ
Outline: (§4)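 Fungal disc diffusion. 100 µl of suspension at 10⁶ CFU/ml was spread on Sabouraud's dextrose agar. Discs carrying test compound in DMSO were applied, with a DMSO-only disc as negative control. Plates were incubated at 27 °C for 72 h, and the zone of inhibition diameter was measured.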

Rhodotorula mucilaginosa [20] = test: Antimicrobial activity against Rhodotorula rubra NCIM 3174 at 1000 ug/disk after 72 hrs by disk diffusion method; type: functional; conditions: NCIM 3174, 72 h, read-out: DIZ; outline: as §4
Aspergillus fumigatus [21] = test: Antimicrobial activity against Aspergillus fumigatus NCIM 902 at 500 ug/disk after 72 hrs by disk diffusion method; type: functional; outline: as §3
Aspergillus fumigatus [22] = test: Antimicrobial activity against Aspergillus fumigatus NCIM 902 at 1000 ug/disk after 72 hrs by disk diffusion method; type: functional; conditions: NCIM 902, 72 h, read-out: DIZ; outline: as §3
Aspergillus parasiticus [23] = test: Antimicrobial activity against Aspergillus parasiticus NCIM 904 at 500 ug/disk after 72 hrs by disk diffusion method; type: functional; conditions: NCIM 904, 72 h, read-out: DIZ; outline: as §3
Aspergillus parasiticus [24] = test: Antimicrobial activity against Aspergillus parasiticus NCIM 904 at 1000 ug/disk after 72 hrs by disk diffusion method; type: functional; conditions: NCIM 904, 72 h, read-out: DIZ; outline: as §3
Penicillium chrysogenum [25] = test: Antimicrobial activity against Penicillium chrysogenum NCIM 707 at 500 ug/disk after 72 hrs by disk diffusion method; type: functional; outline: as §3
Penicillium chrysogenum [26] = test: Antimicrobial activity against Penicillium chrysogenum NCIM 707 at 1000 ug/disk after 72 hrs by disk diffusion method; type: functional; outline: as §3
Lipomyces lipofer [27] = test: Antimicrobial activity against Lipomyces lipofer NCIM 3252 at 500 ug/disk after 72 hrs by disk diffusion method; type: functional; outline: as §3
Lipomyces lipofer [28] = test: Antimicrobial activity against Lipomyces lipofer NCIM 3252 at 1000 ug/disk after 72 hrs by disk diffusion method; type: functional; outline: as §3
Klebsiella aerogenes [29] = test: Antimicrobial activity against Klebsiella aerogenes NCIM 2239 at 1000 ug/disk after 24 hrs by disk diffusion method; type: functional; outline: as §1
Klebsiella aerogenes [30] = test: Antimicrobial activity against Klebsiella aerogenes NCIM 2239 at 500 ug/disk after 24 hrs by disk diffusion method; type: functional; outline: as §1
Pseudomonas aeruginosa [31] = test: Antimicrobial activity against Pseudomonas aeruginosa NCIM 2200 at 1000 ug/disk after 24 hrs by disk diffusion method; type: functional; outline: as §1
Pseudomonas aeruginosa [32] = test: Antimicrobial activity against Pseudomonas aeruginosa NCIM 2200 at 500 ug/disk after 24 hrs by disk diffusion method; type: functional; outline: as §2
Aspergillus flavus [33] = test: Antimicrobial activity against Aspergillus flavus NCIM 902 after 72 hrs by serial dilution method; type: functional; conditions: NCIM 535, 72 h, in the assay text read “NCIM 535” for “NCIM 902”
Outline: (§5)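 MIC by broth dilution in Sabouraud's dextrose broth, only for fungi sensitive in disc diffusion. Two-fold serial dilutions of compounds are made in 1 ml broth per tube, range 3.9 to 1000. Inoculated tubes are incubated at 27 °C for 72 h.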

Rhodotorula mucilaginosa [34] = test: Antimicrobial activity against Rhodotorula rubra NCIM 3174 after 72 hrs by serial dilution method; type: functional; conditions: NCIM 3174, 72 h
Outline: (§6)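 MIC by broth dilution in Sabouraud's dextrose broth, run only on fungi found sensitive in the disc assay. Twofold serial dilutions were made in 1 ml broth per tube, covering 3.9 to 1000. Inoculated tubes were incubated at 27 °C for 72 h.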

Aspergillus fumigatus [35] = test: Antimicrobial activity against Aspergillus fumigatus NCIM 902 after 72 hrs by serial dilution method; type: functional; conditions: NCIM 902, 72 h; outline: as §5
Aspergillus parasiticus [36] = test: Antimicrobial activity against Aspergillus parasiticus NCIM 904 after 72 hrs by serial dilution method; type: functional; conditions: NCIM 904, 72 h; outline: as §5
Trichoderma viride [37] = test: Antimicrobial activity against Trichoderma viride NCIM 1195 after 72 hrs by serial dilution method; type: functional; conditions: NCIM 1195, 72 h; outline: as §6
Trichoderma viride [38] = test: Antimicrobial activity against Trichoderma viride NCIM 1195 at 500 ug/disk after 72 hrs by disk diffusion method; type: functional; conditions: NCIM 1195, 72 h, read-out: DIZ; outline: as §4
Trichoderma viride [39] = test: Antimicrobial activity against Trichoderma viride NCIM 1195 at 1000 ug/disk after 72 hrs by disk diffusion method; type: functional; conditions: NCIM 1195, 72 h, read-out: DIZ; outline: as §4
Escherichia coli [40] = test: Antimicrobial activity against Escherichia coli NCIM 2065 after 24 hrs by serial dilution method; type: functional; conditions: NCIM 2065, 24 h
Outline: (§7)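 Broth dilution MIC in nutrient broth, run only for organisms found sensitive in disc diffusion. Compounds are two-fold serially diluted in 1 ml sterile broth per tube, spanning 3.9 to 1000. Inoculated tubes are incubated at 37 °C for 24 h.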

Bacillus subtilis [41] = test: Antimicrobial activity against Bacillus subtilis NCIM 2063 after 24 hrs by serial dilution method; type: functional; conditions: NCIM 2063, 24 h; outline: as §7
Bacillus cereus [42] = test: Antimicrobial activity against Bacillus cereus NCIM 2155 after 24 hrs by serial dilution method; type: functional; conditions: NCIM 2155, 24 h; outline: as §7
Aspergillus niger [43] = test: Antimicrobial activity against Aspergillus niger NCIM 1196 at 500 ug/disk after 72 hrs by disk diffusion method
Aspergillus niger [44] = test: Antimicrobial activity against Aspergillus niger NCIM 1196 at 1000 ug/disk after 72 hrs by disk diffusion method

O=C1CCCC2=C1C(c1ccccc1)c1ccc3ccccc3c1N2 (centres undefined)
zone of inhibition at 1000 µg/disc (Escherichia coli [1]): 9 mm
zone of inhibition at 500 µg/disc (Escherichia coli [2]): 8 mm
zone of inhibition at 500 µg/disc (Bacillus subtilis [3]): 8 mm
zone of inhibition at 1000 µg/disc (Bacillus subtilis [4]): 10 mm
zone of inhibition at 500 µg/disc (Bacillus cereus [5]): 8 mm
zone of inhibition at 1000 µg/disc (Bacillus cereus [6]): 9 mm
diameter of the inhibition zone (DIZ) (Aliivibrio fischeri [7]): inactive
diameter of the inhibition zone (DIZ) (Aliivibrio fischeri [8]): inactive
diameter of the inhibition zone (DIZ) [9]: inactive
diameter of the inhibition zone (DIZ) (Salmonella typhimurium [10]): inactive
diameter of the inhibition zone (DIZ) (Salmonella typhimurium [11]): inactive
diameter of the inhibition zone (DIZ) [12]: inactive
diameter of the inhibition zone (DIZ) (Staphylococcus [13]): inactive
diameter of the inhibition zone (DIZ) (Staphylococcus [14]): inactive
diameter of the inhibition zone (DIZ) (Proteus vulgaris [15]): inactive
diameter of the inhibition zone (DIZ) (Proteus vulgaris [16]): inactive
zone of inhibition at 500 µg/disc (Aspergillus flavus [17]): 9 mm
zone of inhibition at 1000 µg/disc (Aspergillus flavus [18]): 10 mm
zone of inhibition at 500 µg/disc (Rhodotorula mucilaginosa [19]): 8 mm
zone of inhibition at 1000 µg/disc (Rhodotorula mucilaginosa [20]): 12 mm
diameter of the inhibition zone (DIZ) (Aspergillus fumigatus [21]): inactive
zone of inhibition at 1000 µg/disc (Aspergillus fumigatus [22]): 11 mm
zone of inhibition at 500 µg/disc (Aspergillus parasiticus [23]): 7 mm
zone of inhibition at 1000 µg/disc (Aspergillus parasiticus [24]): 9 mm
diameter of the inhibition zone (DIZ) (Penicillium chrysogenum [25]): inactive
diameter of the inhibition zone (DIZ) (Penicillium chrysogenum [26]): inactive
diameter of the inhibition zone (DIZ) (Lipomyces lipofer [27]): inactive
diameter of the inhibition zone (DIZ) (Lipomyces lipofer [28]): inactive
diameter of the inhibition zone (DIZ) (Klebsiella aerogenes [29]): inactive
diameter of the inhibition zone (DIZ) (Klebsiella aerogenes [30]): inactive
diameter of the inhibition zone (DIZ) (Pseudomonas aeruginosa [31]): inactive
diameter of the inhibition zone (DIZ) (Pseudomonas aeruginosa [32]): inactive
MIC (Aspergillus flavus [33]): 62.5 µg/mL (≈ 192 µM)
MIC (Rhodotorula mucilaginosa [34]): 31.2 µg/mL (≈ 95.9 µM)
MIC (Aspergillus fumigatus [35]): 62.5 µg/mL (≈ 192 µM)
MIC (Aspergillus parasiticus [36]): 62.5 µg/mL (≈ 192 µM)
MIC (Trichoderma viride [37]): 31.2 µg/mL (≈ 95.9 µM)
zone of inhibition at 500 µg/disc (Trichoderma viride [38]): 11 mm
zone of inhibition at 1000 µg/disc (Trichoderma viride [39]): 12 mm
MIC (Escherichia coli [40]): 125 µg/mL (≈ 384 µM)
MIC (Bacillus subtilis [41]): 62.5 µg/mL (≈ 192 µM)
MIC (Bacillus cereus [42]): 125 µg/mL (≈ 384 µM)
diameter of the inhibition zone (DIZ) (Aspergillus niger [43]): inactive
diameter of the inhibition zone (DIZ) (Aspergillus niger [44]): inactive

— ChEMBL document CHEMBL1138564, “Microwave-induced synthesis and anti-microbial activities of 7,10,11,12-tetrahydrobenzo[c]acridin-8(9H)-one derivatives” (2009)
